The subject of one assay is AgrC-I-GFP. Nature of the assay: β-lactamase reporter assay, AgrC-I-GFP. The conditions noted are these: C-terminal GFP fusion (Figure S2). It counts as cell-based, S. aureus.
Another assay deals with AgrC-II. The conditions noted are these: background statement, no reference at the place; cited from earlier work.
The test system of assay [1] is N-terminal truncations of AgrC-I. In words: β-lactamase reporter assay, N-terminally truncated AgrC-I alone. In kind it is cell-based, S. aureus. The conditions noted are these: two truncated sensor domains, expressed alone (Figure S5A).
The subject of the next assay is AgrC-IHis (H239Q). In words: β-lactamase reporter assay, AgrC-IHis. In kind it is cell-based, S. aureus. The note with it: H-box mutant; varying concentrations of synthetic AIP (Figure S1). Put shortly:
(§1)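 Agr-deficient S. aureus RN10829 derivatives lacking AIP production, carrying a chromosomal P3-blaZ fusion and agrP2-driven plasmid agrC (compatible plasmids for co-expression), grown to mid-exponential phase in CYGP or MH broth at 37 °C with shaking. Cells were plated and given increasing synthetic AIP. β-Lactamase was read by nitrocefin initial velocity as percent maximal activation. EC50 came from a four-parameter logistic fit. Two or three replicates.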

Assay [2] concerns AgrC-ISensor, His / AgrC-ISensor, Kin. Nature of the assay: β-lactamase reporter assay, co-expressed AgrC-ISensor, His / AgrC-ISensor, Kin. It counts as cell-based, S. aureus. Put shortly:
as §1

Another assay relates to AgrC-IHis / AgrC-IKin. In words: β-lactamase reporter assay, activation of co-expressed AgrC-IHis / AgrC-IKin. It counts as cell-based, S. aureus. The conditions noted are these: co-expressed mutants. The method in brief:
as §1

The next assay relates to AgrC-I N339D. Nature of the assay: β-lactamase reporter assay, AgrC-I N339D. It counts as cell-based, S. aureus. The note with it: N-box mutant; varying concentrations of synthetic AIP.
The next assay has as its system AgrC-I G396A. Nature of the assay: β-lactamase reporter assay, AgrC-I G396A. In kind it is cell-based, S. aureus. The note with it: individual G-box glycine mutant; varying concentrations of synthetic AIP.
Assay [3] concerns AgrC-IHis / AgrC-IΔ1-135, Kin. Nature of the assay: β-lactamase reporter assay, AgrC-IHis / truncated AgrC-IΔ1-135, Kin. It counts as cell-based, S. aureus. The note with it: full-length AgrC-IHis with AgrC-IΔ1-135, Kin (Figure S5B).
Assay [4] concerns AgrC-ISensor (T104V, S107A, S116I). The conditions noted are these: mutations in second extracellular loop; ref Geisinger et al., 2008; cited from earlier work.
Another assay concerns AgrC-I G394A. In words: β-lactamase reporter assay, AgrC-I G394A. In kind it is cell-based, S. aureus. The conditions noted are these: individual G-box glycine mutant; varying concentrations of synthetic AIP.
The test system of assay [5] is AgrC-IHis / AgrC-ISensor, Kin. Nature of the assay: β-lactamase reporter assay, activation of AgrC-IHis / AgrC-ISensor, Kin. The note with it: Kin combined with AgrC-IHis versus AgrC-ISensor, His. In kind it is cell-based, S. aureus.
Another assay concerns the target WT AgrC-II. Nature of the assay: β-lactamase reporter assay, WT AgrC-II. It counts as cell-based, S. aureus. The note with it: read-out: EC50 (no activation); P3-blaZ reporter cells, nitrocefin method. The method in brief: as §1

Data on 1 substance can be found in PMC3913215 (Molecular microbiology, 2009).

Some results are limits rather than exact numbers.

On to AIP-I, for which the “receptor activation compared to WT” value with AgrC-I-GFP was “only slightly decreased compared to the WT receptor”. In addition, the “antagonism of AgrC-II” value in the assay with AgrC-II is “potent cross-group inhibitors”. Also, the “activation by AIP-I” value in assay [1] is recorded as “None of the resulting dimers, with two truncated sensor domains, displayed significant activity”; in assay [3], “significant activity”. Also, the receptor activation result in the assay on AgrC-IHis (H239Q) is “completely inactive”; in the assay with AgrC-I N339D, “only partially reduced receptor activation”; with AgrC-I G396A, “weaker activation than that seen with AgrC-I N339D”; with AgrC-I G394A it was “weaker activation than that seen with AgrC-I N339D”. In addition, in assay [2] (AgrC-ISensor, His / AgrC-ISensor, Kin versus WT sensor domains), the “reduction in activity compared with WT sensor domains” value was “over 150 -fold”. Besides, the EC50 in assay [2] (co-expressed mutants, both sensor domains mutated) was 6.1 µM; on WT AgrC-II it was greater than 10 µM. In the assay with AgrC-IHis / AgrC-IKin, the “maximal activity compared to WT AgrC” value is “moderately reduced compared to WT AgrC”. Moreover, the “maximal activation relative to full-length complementary pair” value in assay [3] is listed as “only a third of that observed for the full-length complementary pair”. Further, in assay [4], the “reduction in sensitivity to AIP-I” value is given as “about 50 -fold”. The “increase in activation by AIP-I” value in assay [5] is “approximately 30 -fold”.
